Reference: ChEMBL document CHEMBL3085664, “Structure-activity relationship of imidazopyridinium analogues as antagonists of neuropeptide s receptor” (J Med Chem, 2013)
pIC50: −log10 of the molar value.

Legend:
Neuropeptide S receptor [1] = target: T1, Neuropeptide S receptor (Homo sapiens, UniProt Q6W5P4); assay: Antagonist activity at neuropeptide S receptor (unknown origin) expressed in CHO cells assessed as inhibition of NPS-induced ERK activation after 20 mins by HTRF assay; format: cell-based
T1 sequence (Q6W5P4 whole entry): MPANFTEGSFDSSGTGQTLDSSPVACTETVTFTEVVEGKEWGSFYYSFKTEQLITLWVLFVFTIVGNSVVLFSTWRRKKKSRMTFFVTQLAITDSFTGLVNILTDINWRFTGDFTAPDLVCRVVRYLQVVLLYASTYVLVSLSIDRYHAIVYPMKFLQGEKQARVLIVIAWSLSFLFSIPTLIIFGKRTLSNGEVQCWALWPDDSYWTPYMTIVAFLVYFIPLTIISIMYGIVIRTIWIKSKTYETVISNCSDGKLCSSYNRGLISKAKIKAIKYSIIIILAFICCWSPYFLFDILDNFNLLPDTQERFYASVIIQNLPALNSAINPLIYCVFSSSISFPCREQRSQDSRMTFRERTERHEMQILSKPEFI

Neuropeptide S receptor [2] = target: T1, Neuropeptide S receptor; assay: Antagonist activity at neuropeptide S receptor (unknown origin) expressed in CHO cells assessed as inhibition of NPS-induced calcium mobilization after 10 mins by fluorescence assay; format: functional, cell-based; details: read-out: IC50
Procedure, shortened: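 CHO-NPSR cells, 2000/well in 1536-well plates, incubated overnight, then loaded with no-wash calcium dye for 1 h at 37°C. Compound in DMSO was added for 10 min. Baseline fluorescence was recorded 6 s at 1 Hz, then EC80 NPS in stimulation buffer was added and recording continued 4 min at 1 Hz on a kinetic reader. IC50 is the mean with SD of two independent experiments in duplicate.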

Neuropeptide S receptor [3] = target: T1, Neuropeptide S receptor; assay: Antagonist activity at neuropeptide S receptor (unknown origin) expressed in CHO cells assessed as cAMP level after 30 mins by […] assay; format: functional, cell-based; details: read-out: IC50
Procedure, shortened: (§1)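 CHO cells stably expressing NPSR, 1800 cells/well in 1536-well format, seeded overnight at 37°C in medium without Geneticin. Stimulation buffer (PBS, 0.1% BSA, 0.05% Tween-20, 500µM Ro 20-1724, EC80 NPS) was added for 30 min at 37°C. cAMP was read by HTRF (d2-cAMP/cryptate anti-cAMP in lysis buffer, 30 min). IC50 is the mean with SD of two independent experiments, each run in duplicate.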

[4] = Chemical stability of the compound in phosphate-buffered saline after 48 hrs; format: physicochemical; details: buffer
Procedure, shortened: (§2)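 Compound was held in Hank's balanced buffer solution or PBS for 48 hours and checked for decomposition to other species.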

[5] = Chemical stability of the compound in HBBS buffer after 48 hrs; format: physicochemical; procedure, shortened: as §2
Neuropeptide S receptor [6] = target: T1, Neuropeptide S receptor; assay: Displacement of [125I]Tyr10-NPS from neuropeptide S receptor (unknown origin)
Procedure, shortened: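 Whole CHO cells stably expressing human NPSR at 90–95% confluency in 24-well plates. Cells were incubated with 0.15 nM [125I]Y10-NPS plus increasing compound or unlabeled NPS in DMEM/0.1% BSA, 20°C, 1.5 hr. Nonspecific binding was defined with 1 µM unlabeled human NPS. Cells were washed, lysed in 1 N NaOH and counted by liquid scintillation. IC50 from one experiment in duplicate.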

Neuropeptide S receptor [7] = target: T1, Neuropeptide S receptor; assay: Antagonist activity at neuropeptide S receptor (unknown origin) assessed as cAMP level by cell based assay; format: functional; procedure, shortened: as §1
Neuropeptide S receptor [8] = target: T1, Neuropeptide S receptor; assay: Antagonist activity at neuropeptide S receptor (unknown origin) assessed as intracellular calcium level by cell based assay; format: functional
Procedure, shortened: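 CHO cells stably expressing NPSR were seeded at 2000 cells/well and incubated overnight at 37 °C, 5% CO2. They were loaded with no-wash calcium dye for 1 h, then preincubated with compound in DMSO for 10 min. Stimulation used NPS at EC80 in PBS/0.1% BSA/0.05% Tween-20 with 500 µM Ro 20-1724. Kinetic fluorescence was read at 1 Hz: 6 s baseline, then 4 min. IC50 is the mean ± SD of two independent experiments, each in duplicate.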

Question: With `Cc1c(P(=S)(c2ccccc2)c2ccccc2)[n+]2ccccc2n1C.[I-]` as the compound, how does the pIC50 (Neuropeptide S receptor [1]) read?
Answer: Its pIC50 is 7.52.

Question: What about the pIC50 (Neuropeptide S receptor [2]) of the same compound?
Answer: Its pIC50 is 7.29.

Question: And the pIC50 (Neuropeptide S receptor [3])?
Answer: Its pIC50 is 5.77.

Question: And the Stability [4]?
Answer: The Stability was “Stable”.

Question: And the Stability [5]?
Answer: Its Stability is “Stable”.

Question: What about the pIC50 (Neuropeptide S receptor [6]) of the same compound?
Answer: Its pIC50 is 7.08.

Question: What about the pIC50 (Neuropeptide S receptor [7]) of the same compound?
Answer: Its pIC50 is 5.77.

Question: And the pIC50 (Neuropeptide S receptor [8])?
Answer: The pIC50 was 7.29.
